According to publication PMC9753181 (ACS Omega, 2022):
“Also recorded” adds a separate entry of the source. Read-outs that look alike come from different tables or passages of the source.

Legend:
[1] = test system: multidrug resistance-associated protein 4 (MRP4); conditions: ref 28 (RDV), FDA Office of Clinical Pharmacology Review (GS-441524); cited from earlier work
SARS-CoV-2 [2] = conditions: rhesus macaque, cited from earlier work
SARS-CoV-2 [3] = conditions: cited from earlier work
SARS-CoV-2 M^pro = SARS-CoV-2 M^pro (Severe acute respiratory syndrome coronavirus 2, UniProt P0DTD1); conditions: cited from earlier work
SARS-CoV-2 [4] = conditions: cited from earlier work; for EC50, inhibit SARS-CoV-2 replications in vitro: entry inhibitors
SARS-CoV-2 [5] = conditions: hamster; cited from earlier work
influenza [6] = assay: Predicted anti-influenza EC50 by pEC50 = pIC50 + Log Fic; conditions: A549, read-out: Predicted EC50 (anti-influenza)
influenza [7] = conditions: read-out: Observed EC50, influenza replication; A549 cells; cited from earlier work
ACE2 = ACE2 expression in Vero E6 cells; assay type: cell-based; conditions: 48 h, RNA-seq, western blot
Calu-3 cells = assay: Cytotoxicity; assay type: cell-based
Procedure, shortened: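 Calu-3 cells were grown in medium supplemented with 1% non-essential amino acids and 1% sodium pyruvate at 37 °C, 5% CO2. Cells were seeded and cultured for 24 h, then exposed to test compound for 48 h. CCK8 solution was added at 10% and incubated 15 min to read viability.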

RdRp of SARS-CoV-2 = conditions: read-out: IC50, inhibition of RdRp of SARS-CoV-2; active form of RDV; cited from earlier work
[8] = IV injection of RDV, rhesus macaques
[9] = IV injection of RDV, nonhuman primates; cited from earlier work
[10] = IV injection of RDV, mice

For `CCC(CC)COC(=O)[C@H](C)N[P@](=O)(OC[C@H]1O[C@@](C#N)(c2ccc3c(N)ncnn23)[C@H](O)[C@@H]1O)Oc1ccccc1` [RDV, Remdesivir], the “Substrate of MRP4” value [1] is given as “substrate”, the “Antiviral activity in vivo” value (SARS-CoV-2 [2]; RDV) is given as “strong antiviral activities” and the “Virus titer in the lung / antiviral activity in vivo” value (SARS-CoV-2 [3]; RDV, mouse) is given as “successfully reduce virus titer in the lung; also recorded: strong antiviral activities”. The “Drug accumulation with ceefourin (MRP4 inhibitor)” value (A549-ACE2 cells) was “Neither verapamil nor ceefourin changed RDV accumulation”, the “Drug accumulation with verapamil (P-gp inhibitor)” value (A549-ACE2 cells) was “Neither verapamil nor ceefourin changed RDV accumulation” and the “Drug accumulation with ceefourin (MRP4 inhibitor)” value (Vero E6 cells; Vero E6 cells) was “significantly increased RDV accumulation”. The “Drug accumulation with verapamil (P-gp inhibitor)” value (Vero E6 cells; Vero E6 cells) was “significantly increased RDV accumulation”.
For `CCN(CCO)CCCC(C)Nc1ccnc2cc(Cl)ccc12` (centres unmarked) [HCQ, hydroxychloroquine], the “Infectious titers in lungs” value (SARS-CoV-2 [2]) is given as “failed to reduce infectious titers”, the “Inhibition of M^pro activities at 200 μM” value (SARS-CoV-2 M^pro) is given as “slightly inhibited” and the “EC50, inhibit SARS-CoV-2 replications in vitro” value (SARS-CoV-2 [4]) is given as “low micromolar”. The “Infectious titers in lungs” value (SARS-CoV-2 [5]) was “failed to reduce infectious titers” and the “Drug accumulation with verapamil (P-gp inhibitor)” value (Vero E6 cells; Vero E6 cells) was “facilitated accumulation”.
In the case of `NC(=O)c1nc(F)c[nH]c1=O` [FAV, Favipiravir], the Fic (A549 cells) is listed as 0.03145, the EC50 (influenza [6]) is listed as 3.2 µM and the EC50 (influenza [7]) is listed as 3 µM. The EC50 (SARS-CoV-2 [4]; read-out: Observed EC50, SARS-CoV-2 replication, Vero E6) was 65 to 400 µM, the “Infectious titers in the lung” value (SARS-CoV-2 [5]) was “reduction of infectious titers in the lung” and the Fic (Vero E6 cells; Vero E6, Fic = fu,cell x Kp) was 0.03371. The “Drug accumulation with verapamil (P-gp inhibitor)” value (Vero E6 cells; Vero E6 cells) was “increased FAV accumulation” and the ACE2 expression (ACE2) was “reduced angiotensin-converting enzyme 2 (ACE2) expression”.
In the case of `COc1ccc(CCN(C)CCCC(C#N)(c2ccc(OC)c(OC)c2)C(C)C)cc1OC` (centres unmarked) [verapamil], the Cytotoxicity (Calu-3 cells) is reported as “strong cytotoxicity”.
For `N#C[C@@]1(c2ccc3c(N)ncnn23)O[C@H](COP(=O)(O)OP(=O)(O)OP(=O)(O)O)[C@@H](O)[C@H]1O` [GS-443902], the IC50 (RdRp of SARS-CoV-2) is given as 0.032 µM.
In the case of `N#C[C@@]1(c2ccc3c(N)ncnn23)O[C@H](CO)[C@@H](O)[C@H]1O` [GS-441524], the “Substrate of MRP4” value [1] is given as “not a substrate”, the “Lung concentration of GS-441524 relative to its predicted EC50” value [8] is given as 10 fold and the “SARS-CoV-2 replication in vivo” value (SARS-CoV-2 [3]; oral administration of GS-441524, mouse model) is given as “inhibit SARS-CoV-2 replication in vivo”. The “Bloodstream concentration of GS-441524 relative to RDV” value [9] was 1000 fold and the “Lung concentration of GS-441524 relative to its predicted EC50” value [10] was 10 fold.
For `CCN(CC)CCCC(C)Nc1ccnc2cc(Cl)ccc12` (centres unmarked) [CQ, Chloroquine], the “EC50, inhibit SARS-CoV-2 replications in vitro” value (SARS-CoV-2 [4]) is listed as “low micromolar” and the “Drug accumulation with verapamil (P-gp inhibitor)” value (Vero E6 cells) is listed as “facilitated accumulation”.
